# MT1-MMP txn act = MT1-MMP promoter reporter activation – cell-based, luciferase luminescence, primary screen; HT1080 MT1-MMP promoter luciferase reporter, overnight; hits give high values; activation factor at 10 µM; 0.16% of 86,000 active; AID 750, 2007;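 active = activation factor of at least 2 for MT1-MMP transcription at 10 µM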
# Jurkat viability = cytotoxicity toward Jurkat T cells, primary screen, cytotoxicity control, cell-based, Jurkat E6.1, 60K MLSMR library. Jurkat E6.1 viability, ATP luminescence, 48 h. inhibition, % at 4 µM. 1.2% of 56,000 active. AID 463, 2006;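 active = inhibition above the mean inhibition of all tested compounds plus 3 SD, cut at about 28% in these data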
# Fibroblast inh = antiproliferative effect on LL 47 fibroblasts – human, LL 47 cells, CellTiter-Glo luminescence, primary screen. LL 47 human lung fibroblast viability, ATP luminescence; hits give low values. viability, % at 10 µM. 1.1% of 85,000 active;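 active = viability at or below 50% in the single dose screen; inactive = viability above 50%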;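 note: compound exposure lasted 72 h before the ATP readout; 100% = median luminescence of untreated cell-only wells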
#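 Assay system: human lung fibroblast line LL 47, low passage. Input: 1,150 fibroblasts seeded per well. Times: overnight cell rest, 72 h compound treatment at 37 °C. Evaluation: % viability of median cell-only signal. Technique: luminescent ATP detection, CellTiter-Glo. Control set: cell-only wells, no compound.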
# HUVEC prolif 384 = inhibitors of HUVEC proliferation, primary screen, cell-based, 384-well | CellTiter-Glo luminescence, 72 h; hits give low values | viability, % at 10 µM (by protocol) | 1.1% of 86,000 active | AID 648, 2007;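 active = viability at or below 30%; inactive = viability above 30%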;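 note: 100% = median luminescence of DMSO-only cell control wells on each plate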
# PTK2B oligo ant = antagonists of Pyk2 self-association, primary screen, Q293 cells, FERM NanoBiT luminescence, HTS; Protein-tyrosine kinase 2-beta (Homo sapiens), Q14289; hits give low values; z-score (the deposit names both 25 µM and 10 µM); 0.83% of 99,000 active; AID 1347419, 2020;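 active = Z-score of -3 or lower, scaled per plate to the spread of control and sample wells; inactive = z-score above -3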;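 note: negative z-score means lost luminescence so less FERM oligomerization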
# Target sequence (Q14289 whole entry, looked up): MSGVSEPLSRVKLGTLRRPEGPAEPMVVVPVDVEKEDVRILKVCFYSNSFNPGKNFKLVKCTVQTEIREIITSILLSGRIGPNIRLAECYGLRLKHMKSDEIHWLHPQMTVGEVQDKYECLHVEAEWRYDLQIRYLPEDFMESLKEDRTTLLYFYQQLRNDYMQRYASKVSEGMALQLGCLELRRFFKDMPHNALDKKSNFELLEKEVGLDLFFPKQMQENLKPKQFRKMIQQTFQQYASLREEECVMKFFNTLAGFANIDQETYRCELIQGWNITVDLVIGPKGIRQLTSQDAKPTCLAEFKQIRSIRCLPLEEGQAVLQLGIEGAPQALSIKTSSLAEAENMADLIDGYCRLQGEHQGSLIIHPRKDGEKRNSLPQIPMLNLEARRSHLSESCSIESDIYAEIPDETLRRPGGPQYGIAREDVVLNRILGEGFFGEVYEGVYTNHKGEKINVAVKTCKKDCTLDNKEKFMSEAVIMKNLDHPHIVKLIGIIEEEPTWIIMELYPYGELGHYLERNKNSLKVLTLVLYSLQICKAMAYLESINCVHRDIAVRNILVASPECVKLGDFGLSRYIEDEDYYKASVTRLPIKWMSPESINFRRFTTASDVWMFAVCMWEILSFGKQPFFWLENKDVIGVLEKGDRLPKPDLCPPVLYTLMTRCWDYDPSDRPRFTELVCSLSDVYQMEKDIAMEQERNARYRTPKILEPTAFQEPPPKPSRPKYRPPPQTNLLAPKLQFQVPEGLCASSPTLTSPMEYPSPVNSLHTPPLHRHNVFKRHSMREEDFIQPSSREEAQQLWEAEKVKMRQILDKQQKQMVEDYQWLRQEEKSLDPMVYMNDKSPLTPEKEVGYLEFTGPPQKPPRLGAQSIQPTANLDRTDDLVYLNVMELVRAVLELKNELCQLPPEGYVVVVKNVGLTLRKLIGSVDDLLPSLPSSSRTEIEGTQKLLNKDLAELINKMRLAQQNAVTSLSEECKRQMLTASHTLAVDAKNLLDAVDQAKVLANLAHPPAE
# H69AR inhibit = proliferation blockers of H69AR lung cancer cells, primary screen, cell-based, human, 86K library; H69AR lung tumor viability, ATP luminescence, 72 h; hits give low values; viability, % at 10 µM; 6% of 85,000 active; AID 598, 2007;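 active = viability at or below 40%; inactive = viability above 40%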;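 note: multidrug resistant small cell line overexpressing MRP-1 efflux transporter; 100% = mean luminescence of untreated control wells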
# Active calls of the source: *; . = no result shown; ! = not confirmed by another sample. A selection: hits, their analogues and other compounds. The true share with any hit is near 5.9%.
SMILES,MT1-MMP txn act,Jurkat viability,Fibroblast inh,HUVEC prolif 384,PTK2B oligo ant,H69AR inhibit
CCn1c(NC(=O)Nc2ccccc2OC)nc2ccccc21,1.3,.,95,90,-2.1,36*
COC(=O)c1ccc(CSc2nc(N3CCOCC3)c3c(c2C#N)CC(C)(C)OC3)o1,1.1,.,104,93,-2.7,32*
Cc1c(C(=O)N2CCOCC2)[nH]c2c1C(=O)CC(c1ccccc1Cl)C2 (centres undefined),0.7,82*,62,56,-0.16,22*
COC(=O)c1ccc(C(/C=C/[C@@H](C)C(=O)NCc2ccc(C)o2)NC(=O)OCc2ccccc2)cc1 (some centres undefined),1.2,.,.,.,.,.
COCCN1C(=O)c2ccccc2C(C(=O)Nc2ccc3c(c2)OCCO3)C1c1ccc(F)cc1 (centres undefined),1.1,.,89,93,-3.4*,95
CC(C)Cn1c(SCC(=O)c2ccc(Cl)s2)nnc1-c1ccco1,1.2,-5,117,93,1.2,66
CCOC(=O)NC1(NC(C)C)Oc2ccccc2O1,1.3,.,93,69,-1,36*
COc1cc2c(cc1OC)CN(C(=O)c1cc3ccccc3oc1=O)CC2,1,60*,.,64,-0.43,24*
Cc1ccc(-c2cc(C(=O)N/N=C/c3c(C)nn(-c4ccccc4)c3C)[nH]n2)cc1,.,.,.,.,-3*,.
O=C(NNC(=O)c1ccc(SCC2CCCO2)c([N+](=O)[O-])c1)c1ccc(F)cc1 (centres undefined),1.1,.,94,99,1,103
COC(=O)c1ccc(C(=O)OC)c(NC(=O)CN(c2ccc3c(c2)OCO3)S(C)(=O)=O)c1,1.1,.,99,95,-1.2,90
CC(CCc1ccccc1)NC(=O)C1CCN(S(=O)(=O)N2CCCCC2)CC1 (centres undefined),1,5,107,96,1.6,99
CC(=O)Nc1ccccc1O,1.2,.,98,95,.,89
CC(=O)NC(CCS(C)(=O)=O)C(=O)Nc1cccc(C(C)=O)c1 (centres undefined),1.1,6,104,101,0.73,105
CCOC(=O)N1CCc2c(sc3c2C(=O)NC(c2ccccc2)N3)C1 (centres undefined),0.9,-2,61,56,-2,32*
O=C(N/N=C/C(Br)=C/c1ccccc1)c1n[nH]c2c1CCC2,0.9,.,59,30,-1.9,1.8*
CC(=O)Nc1ccc(/C(C)=N/NC(=O)c2ccccc2Cl)cc1,.,.,.,.,-0.66,.
Cc1ccccc1Nc1nnc(SCC(=O)NC(=O)NCc2ccco2)s1,1.2,.,93,85,-0.55,32*
N#CC(C#N)=c1ccc2c(c1)NC1(CCCCC1)N=2,0.9,42*,7.4*,28*,-0.8,1.1*
O=C(CC1(O)C(=O)Nc2ccccc21)c1cccnc1 (centres undefined),1.3,-2,112,97,1.1,86
CCOC(=O)C1=C(C)N=c2s/c(=C/c3ccccc3)c(=O)n2C1c1ccc(OC)c(OC)c1 (centres undefined),.,.,.,.,-1.2,.
COC(=O)[C@H]1C[C@@H]1[C@H](NC(=O)c1cc(C)nn1C)c1ccccc1,1.2,.,.,.,.,.
COC(=O)c1ccccc1CCC(C)=O,1,0,91,78,1.3,24*
O=C(Nc1nnc(-c2ccco2)s1)c1ccccc1,1.1,1,102,93,0.78,101
COC(=O)C(Cc1c[nH]c2ccccc12)NC(C)=O (centres undefined),1.2,.,112,100,0.74,93
SMILES,MT1-MMP txn act,Jurkat viability,Fibroblast inh,HUVEC prolif 384,PTK2B oligo ant,H69AR inhibit
Cc1ccc(NC(=O)Cn2c(=O)n(CCCC(=O)NCc3ccco3)c(=O)c3ccccc32)cc1,1.1,-3,75,39,-3.1*,40
Cc1cc(/C=N/n2cnnc2)c(C)n1-c1ccc(OCc2ccc(F)cc2)cc1,1.2,45*,75,55,-0.8,19*
CCCN(CCC)CCNC(=O)c1cc2c(=O)n(C)c3ccccc3c2n1C,1.2,1,83,83,.,76
COc1ccc(/C=C\C(=O)c2c(O)ccc3c(C)cc(=O)oc23)cc1OC,.,.,.,.,-1.8,.
O=C(c1ccccc1)N1CCCCC(S(=O)(=O)c2ccc3ccccc3c2)C1=O (centres undefined),1,.,96,80,-0.78,101
CC(C)COC(=O)c1cccc2c1-c1ccccc1/C2=N\O,1.2,.,98,43,-2.6,41
O=C(CSc1nc(-c2ccco2)cc(C(F)(F)F)n1)Nc1ccccc1C(F)(F)F,.,.,69,63,-0.44,26*
O=C(O)CSc1nc(-c2ccccc2)nc2c1oc1ccccc12,1.1,0,96,91,0.42,65
CC1CCCCC1NS(=O)(=O)c1ccc(S(=O)(=O)NCc2ccncc2)cc1 (centres undefined),1.1,92*,91,55,.,91
C=CCOC(=O)C1=C(C)NC(C)=C(C(=O)OCC=C)C1c1ccc(O)cc1,1.1,-2,97,76,-3.5*,75
CCOc1ccc2[nH]c(=O)c(CN(Cc3cccs3)Cc3nnnn3C(C)(C)CC)cc2c1,1.2,10,91,83,-2,28*
N#CCCN1CCN(Cc2cc(-c3ccccc3)ccc2O)CC1,1.2,7,98,95,-0.06,81
O=S(=O)(NCC1CCCO1)c1ccc(S(=O)(=O)N(Cc2ccc(F)cc2)C2CCCCC2)cc1 (centres undefined),1.2,.,80,70,-0.36,62
COc1ccc(Nc2ncnc3c2cnn3-c2ccccc2)cc1OC,1,7,112,90,.,37*
CC(C)Cc1nc2oc3c(Cl)ncnc3c2c2c1CCC2,1,.,45*,3.3*,-0.06,70
CN1CCN(c2ccccc2NC(=O)c2cc3ccccc3o2)CC1,1.3,.,73,68,-1.2,55
O=c1oc(-c2cccc(Cl)c2)nc2c1cnn2-c1ccccc1,1.1,.,100,81,0.13,91
COc1ccc(/C=C/C(=O)NC(=S)NNC(=O)c2ccco2)cc1,1.3,.,63,43,-0.5,31*
COC(=O)c1cc(OC)c(OC)cc1NC(=S)N1CCN(Cc2ccccc2)CC1,.,.,.,.,0.09,.
CCOc1cccc(C(=O)Nc2nc(-c3ccc(S(=O)(=O)N4CCOCC4)cc3)cs2)c1,1.2,4,83,81,-2.2,32*
CNCCCC12CCC(c3ccccc31)c1ccccc12,1,.,74,67,.,8.6*!
CCn1c(NC(C)=O)nc2ccccc21,1.1,.,103,83,0.53,94
Cc1ccc(N2CC(C(=O)Nc3ccc4c(c3)OCO4)CC2=O)cc1 (centres undefined),1.1,3,104,93,-0.03,92
Cc1onc(-c2ccccc2Cl)c1C(=O)N1CCc2ccccc21,1,6,98,112,-1.1,82
O=S1(=O)C=C(Sc2nnc(-c3ccccc3)o2)c2ccccc21,1.3,101*,.,11*,-2.1,0.3*
CCOc1ccc2[nH]c(=O)c(CN(Cc3ccco3)C(=O)c3ccc(Br)cc3)cc2c1,1.2,-8,66,57,-0.03,19*

# Screening results: PubChem BioAssay, several laboratories
